Results from ChEMBL document CHEMBL2021841, “The design and synthesis of potent, selective benzodiazepine sulfonamide bombesin receptor subtype 3 (BRS-3) agonists with an increased barrier of atropisomerization” (Bioorg Med Chem, 2012).

Columns and labels:
[1] = biological target: T1, Bombesin receptor subtype-3 (Homo sapiens) (UniProt P32247); experiment: Agonist activity at human BRS3 expressed in human HEK293AEQ cells measured for 10 mins by aequorin bioluminescence assay relative to dY-peptide; assay type: functional, cell-based
T1 sequence (whole entry): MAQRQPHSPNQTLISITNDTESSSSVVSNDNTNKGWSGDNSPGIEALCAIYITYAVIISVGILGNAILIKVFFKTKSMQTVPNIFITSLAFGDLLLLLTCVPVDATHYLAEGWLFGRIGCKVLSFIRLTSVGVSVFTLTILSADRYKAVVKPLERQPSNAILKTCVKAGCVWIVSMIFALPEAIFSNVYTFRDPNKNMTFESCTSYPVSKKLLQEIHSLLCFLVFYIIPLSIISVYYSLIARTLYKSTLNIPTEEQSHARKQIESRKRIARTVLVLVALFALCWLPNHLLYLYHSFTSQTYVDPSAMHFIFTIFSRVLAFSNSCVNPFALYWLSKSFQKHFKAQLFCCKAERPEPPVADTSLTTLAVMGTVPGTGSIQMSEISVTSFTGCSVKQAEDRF
Method in brief: (§1)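 Same aequorin read-out in HEK293AEQ cells expressing human or mouse BRS3. Compounds were titrated in ECB buffer with 0.5% DMSO final, and coelenterazine-loaded cells were injected. Luminescence was integrated over 10 min. The value is maximal activation expressed as a percentage of the maximal response to dY-peptide.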

Rattus norvegicus = experiment: Dose normalized AUC in Sprague-Dawley rat at 1 mg/kg, po; assay type: ADME, organism-based; design: dose 1 mg/kg, route oral; details: in vivo
Method in brief: (§2)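 Sprague Dawley rats were dosed 1 mg/kg po. Dose-normalized oral AUC and oral bioavailability were calculated.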

[2] = biological target: T2, Bombesin receptor subtype-3 (Homo sapiens, UniProt P32247); experiment: Displacement of 125I-dY-peptide from human BRS3 expressed in NFAT-CHO cells after 2 hrs by liquid scintillation counting; assay type: cell-based
T2 sequence (P32247 whole entry): T1 sequence (whole entry)

[3] = Half life in Sprague-Dawley rat at 0.5 mg/kg, iv; assay type: ADME, organism-based; design: dose 0.5 mg/kg, route intravenous; details: in vivo
Method in brief: (§3)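 Sprague Dawley rats received 0.5 mg/kg iv. Plasma clearance and half-life were calculated from the plasma profile.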

[4] = biological target: T2, Bombesin receptor subtype-3; experiment: Agonist activity at human BRS3 expressed in human HEK293AEQ cells measured for 10 mins by aequorin bioluminescence assay; assay type: functional, cell-based
[5] = Plasma clearance in Sprague-Dawley rat at 0.5 mg/kg, iv; assay type: ADME, organism-based; design: dose 0.5 mg/kg, route intravenous; method in brief: as §3
[6] = Oral bioavailability in Sprague-Dawley rat at 1 mg/kg; assay type: ADME, organism-based; details: in vivo; method in brief: as §2
[7] = biological target: T3, Bombesin receptor subtype-3 (Mus musculus) (UniProt O54798); experiment: Agonist activity at mouse BRS3 expressed in human HEK293AEQ cells measured for 10 mins by aequorin bioluminescence assay relative to dY-peptide; assay type: functional, cell-based; method in brief: as §1
T3 sequence (whole entry): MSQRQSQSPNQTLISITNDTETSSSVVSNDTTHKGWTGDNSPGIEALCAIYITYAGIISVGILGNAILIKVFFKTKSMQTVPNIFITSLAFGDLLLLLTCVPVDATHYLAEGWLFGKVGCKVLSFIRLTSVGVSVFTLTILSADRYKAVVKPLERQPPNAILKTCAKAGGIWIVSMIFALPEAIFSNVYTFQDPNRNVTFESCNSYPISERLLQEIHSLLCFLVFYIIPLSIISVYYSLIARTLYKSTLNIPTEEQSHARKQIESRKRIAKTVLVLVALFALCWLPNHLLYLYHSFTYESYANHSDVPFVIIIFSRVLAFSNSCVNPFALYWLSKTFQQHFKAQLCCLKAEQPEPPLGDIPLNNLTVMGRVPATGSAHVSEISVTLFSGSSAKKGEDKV

[8] = biological target: T4, Bombesin receptor subtype-3 (Mus musculus, UniProt O54798); experiment: Agonist activity at mouse BRS3 expressed in human HEK293AEQ cells measured for 10 mins by aequorin bioluminescence assay; assay type: functional, cell-based
T4 sequence (O54798 whole entry): T3 sequence (whole entry)

[9] = Half life of the compound in ethanol at 60 degC by CD spectroscopy; assay type: physicochemical

| Activity [1] | AUC/dose (Rattus norvegicus) | IC50 [2] | half-life [3] | EC50 [4] | clearance [5] | bioavailability [6] | Activity [7] | EC50 [8] | half-life [9] | Structure (SMILES) |
| --- | --- | --- | --- | --- | --- | --- | --- | --- | --- | --- |
| 90% | 0.3 µM·kg·h/mg | 0.5 nM | 1.6 h | 26 nM | 33 mL/min/kg | 31% | 98% | 27 nM |  | CC(C)(C(N)=O)c1cccc2c1N(S(=O)(=O)c1ccc(OC(F)(F)F)cc1)Cc1ccc(C(F)(F)F)nc1N2 |
| 106% | 1.6 µM·kg·h/mg | 3.6 nM | 11 h | 73 nM | 16 mL/min/kg | 93% |  | 130 nM | 2.2 h | CC(C)(O)c1nc(-c2cccc3c2N(S(=O)(=O)c2ccc(OC(F)(F)F)cc2)Cc2ccc(C(F)(F)F)nc2N3)no1 |
| 97% | 2.6 µM·kg·h/mg | 1.4 nM | 3.1 h | 64 nM | 12 mL/min/kg | 100% | 105% | 67 nM | > 250 h | CC(C)(O)c1nc(C(C)(C)c2cccc3c2N(S(=O)(=O)c2ccc(OC(F)(F)F)cc2)Cc2ccc(C(F)(F)F)nc2N3)no1 |
| 95% | 0.3 µM·kg·h/mg | 0.5 nM | 0.8 h | 21 nM | 31 mL/min/kg | 32% | 100% | 22 nM | > 250 h | NC(=O)C1(c2cccc3c2N(S(=O)(=O)c2ccc(OC(F)(F)F)cc2)Cc2ccc(C(F)(F)F)nc2N3)CCC1 |
| 97% | 0.6 µM·kg·h/mg | 0.6 nM | 2.9 h | 82 nM | 21 mL/min/kg | 49% | 99% | 76 nM | > 250 h | CC(C)(O)c1nc(C2(c3cccc4c3N(S(=O)(=O)c3ccc(OC(F)(F)F)cc3)Cc3ccc(C(F)(F)F)nc3N4)CCC2)no1 |
| 106% | 0.69 µM·kg·h/mg | 2.1 nM | 1.7 h | 15 nM | 25 mL/min/kg | 60% | 112% | 22 nM |  | CNC(=O)C1(c2cccc3c2N(S(=O)(=O)c2ccc(OC(F)(F)F)cc2)Cc2ccc(C(F)(F)F)nc2N3)CCC1 |
